Test results from paper PMC10546487 (Journal of medicinal chemistry, 2022).
Where two headings read alike, the source gives them in different places.

Experiments:
MOR [1] = target: T1, MOR (Mus musculus, UniProt P42866); details: low MOR-expressing CHO cells and mouse thalamus; cited from earlier work
KOR [2] = target: T2, KOR (Mus musculus, UniProt P33534); assay: Radioligand competition binding assay, KOR
DOR [3] = target: T3, DOR (Mus musculus, UniProt P32300); assay: Radioligand competition binding assay, DOR
MOR [4] = target: T1, MOR; assay: MOR [35S]-GTPγS functional assay; assay type: biochemical
mice = assay: Warm-water tail immersion assay; assay type: in vivo, mouse; details: for Blockage of the morphine-mediated antinociception: 10 mg/kg s.c. in the presence of morphine (10 mg/kg)
In short: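 Male Swiss-Webster mice (23–35 g, 7–8 weeks), n = 5 per group. Single test-compound dose of 10 mg/kg given subcutaneously at time 0. Tail-flick latency measured in water at 56 ± 0.1 °C. Saline served as negative control and morphine as positive control. Response expressed as % maximum possible effect, reported as mean ± SD.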

KOR [5] = target: T2, KOR; details: [35S]GTPγS; cited from earlier work
morphine-pelleted mice [6] = details: 50 mg/kg; cited from earlier work
DOR [7] = target: T3, DOR; details: [35S]GTPγS; cited from earlier work
morphine-pelleted mice [8] = assay: Opioid withdrawal study in chronic morphine-pelleted mice; assay type: in vivo, mouse
[9] = Solubility observed during testing; assay type: physicochemical; details: during binding/functional testing
MOR [10] = target: T1, MOR; assay: Radioligand competition binding assay, MOR; details: for Selectivity δ/μ: ratio of Ki values DOR/MOR
[11] = Metabolic stability in rat liver microsomes; assay type: in vitro ADME
hERG potassium channel = hERG potassium channel (Homo sapiens, UniProt Q12809); assay: hERG automated patch-clamp assay in CHO-K1 cells; details: ratio of hERG IC50 values vs NAN
KOR [12] = target: T2, KOR; assay: KOR [35S]GTPγS functional assay; assay type: biochemical
DOR [13] = target: T3, DOR; assay: DOR [35S]GTPγS functional assay; assay type: biochemical
MOR [14] = target: T1, MOR; assay: Calcium flux assay in Gqi5-transfected MOR-CHO cells; assay type: cell-based; details: 0.3 nM to 3 μM
In short: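 Gqi5 cDNA lipofected into MOR-CHO cells, 4 h at 37 °C/5% CO2, then trypsinized, plated at […] and grown to confluence. At 48 h post-transfection, cells loaded 45 min with fluo-4 AM plus probenecid in HBSS–HEPES–Ca–Mg buffer. Test compound (0.3 nM–3 μM) given for agonist activity; Ca2+ read as RFU peak. Triplicate doses; ≥4 repeats.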

[15] = Metabolic stability in human liver microsomes; assay type: in vitro ADME

O=C(N[C@@H]1CC[C@@]2(O)[C@H]3Cc4ccc(O)c5c4[C@@]2(CCN3CC2CC2)[C@H]1O5)c1ccncc1 [NAP, 17-Cyclopropylmethyl-3,14β-dihydroxy-4,5α-epoxy-6β-[(4′-pyridyl)carboxamido]morphinan]
Shift of DAMGO concentration effect curve (MOR [1]): parallel rightward shift in the concentration effect curve of MOR full agonist DAMGO

CC(=O)c1c[nH]c2c(C(=O)N[C@H]3CC[C@@]4(O)[C@H]5Cc6ccc(O)c7c6[C@@]4(CCN5CC4CC4)[C@H]3O7)cccc12 [Compound 28, 17-Cyclopropylmethyl-3,14β-dihydroxy-4,5α-epoxy-6α-(3-acetyl-indole-7-carboxamido)morphinan]
Ki (KOR [2]): 6.39 ± 1.07 nM
Ki (DOR [3]): 10.9 ± 1.58 nM

O=C(N[C@H]1CC[C@@]2(O)[C@H]3Cc4ccc(O)c5c4[C@@]2(CCN3CC2CC2)[C@H]1O5)c1cccc2cc(Br)[nH]c12 [Compound 18, 17-Cyclopropylmethyl-3,14β-dihydroxy-4,5α-epoxy-6α-(2-bromo-indole-7-carboxamido)morphinan]
EC50 (MOR [4]): 2.36 ± 0.7 nM
Blockage of the morphine-mediated antinociception (mice): different degrees of inhibition of morphine’s antinociceptive effect
Ki (DOR [3]): 6.73 ± 1 nM

O=C(N[C@H]1CC[C@@]2(O)[C@H]3Cc4ccc(O)c5c4[C@@]2(CCN3CC2CC2)[C@H]1O5)c1cccc2cc[nH]c12 [NAN, 17-cyclopropylmethyl-3,14β-dihydroxy-4,5α-epoxy-6α-(indole-7-carboxamido)morphinan]
KOR Emax(% max of U50,488H) (KOR [5]): 73.90 ± 3.69%
Paw tremors (morphine-pelleted mice [6]): seemingly more paw tremors
Wet-dog shakes and jumps (morphine-pelleted mice [6]): did not induce significant wet-dog shakes and jumps
DOR Emax(% max of SNC80) (DOR [7]): 26.67 ± 1.17%

C=CCN1CC[C@]23c4c5ccc(O)c4O[C@H]2C(=O)CC[C@@]3(O)[C@H]1C5 [NLX, naloxone, reference compound]
Withdrawal symptoms (morphine-pelleted mice [8]; 1 mg/kg s.c.): induced significant withdrawal symptoms

O=C(N[C@@H]1CC[C@@]2(O)[C@H]3Cc4ccc(O)c5c4[C@@]2(CCN3CC2CC2)[C@H]1O5)c1cccc2c(Cl)c[nH]c12 [Compound 7, 17-Cyclopropylmethyl-3,14β-dihydroxy-4,5α-epoxy-6β-(3-chloro-indole-7-carboxamido)morphinan]
Ki (KOR [2]): 0.33 ± 0.05 nM
Antinociception effect (% MPE) (mice; 10 mg/kg s.c., 56 °C): noticeable antinociception
Ki (DOR [3]): 4.43 ± 1.06 nM

O=C(N[C@H]1CC[C@@]2(O)[C@H]3Cc4ccc(O)c5c4[C@@]2(CCN3CC2CC2)[C@H]1O5)c1cc2ccccc2cn1 [NAQ, 17-cyclopropylmethyl-3,14β-dihydroxy-4,5α-epoxy-6α-(isoquinoline-3-carboxamido)-morphinan]
Shift of DAMGO concentration effect curve (MOR [1]): parallel rightward shift in the concentration effect curve of MOR full agonist DAMGO

CC(=O)c1c[nH]c2c(C(=O)N[C@@H]3CC[C@@]4(O)[C@H]5Cc6ccc(O)c7c6[C@@]4(CCN5CC4CC4)[C@H]3O7)cccc12 [Compound 11, 17-Cyclopropylmethyl-3,14β-dihydroxy-4,5α-epoxy-6β-(3-acetyl-indole-7-carboxamido)morphinan]
Solubility observed in the in vitro assay [9]: poor solubility
Selectivity δ/μ (MOR [10]): < 1.6
Selectivity κ/μ (MOR [10]; ratio of Ki values KOR/MOR): <0.3
Ki (DOR [3]): 81.1 ± 9.98 nM

Cc1cc2cccc(C(=O)N[C@H]3CC[C@@]4(O)[C@H]5Cc6ccc(O)c7c6[C@@]4(CCN5CC4CC4)[C@H]3O7)c2[nH]1.Cl [Compound 21, 17-Cyclopropylmethyl-3,14β-dihydroxy-4,5α-epoxy-6α-(2-methyl-indole-7-carboxamido)morphinan]
Jumps (morphine-pelleted mice [8]; 40 mg/kg, vs 1 mg/kg naloxone): not significantly different from those at 1 mg/kg naloxone
Paw tremors (morphine-pelleted mice [8]; all doses up to 80 mg/kg, vs 1 mg/kg naloxone): significantly fewer paw tremors
Wet-dog shakes (morphine-pelleted mice [8]; all the doses tested, vs 1 mg/kg naloxone): did not precipitate more wet-dog shakes
CLint scaled [11]: < 2.31 L/h/kg
Selectivity δ/μ (MOR [10]): 27.3
Improvement of hERG profile in comparison to NAN (fold) (hERG potassium channel): seven-fold
Blockage of the morphine-mediated antinociception (mice): different degrees of inhibition of morphine’s antinociceptive effect
EC50 (KOR [12]; KOR EC50 (nM), mean ± SEM): 6.65 ± 0.78 nM
KOR Emax(% max of U50,488H) (KOR [12]; relative to KOR full agonist U50,488H): 48.28 ± 1.45%
EC50 (DOR [13]; DOR EC50 (nM), mean ± SEM): 4.99 ± 0.21 nM
DOR Emax(% max of SNC80) (DOR [13]; relative to DOR full agonist SNC80): 76.82 ± 4.82%
Ki (DOR [3]): 16 ± 1.09 nM
Agonist activity to increase the intracellular calcium concentration (MOR [14]): no obvious agonist activity
CLint scaled [15]: < 2.31 L/h/kg

O=C(N[C@@H]1CC[C@@]2(O)[C@H]3Cc4ccc(O)c5c4[C@@]2(CCN3CC2CC2)[C@H]1O5)c1cccc2c(C3CCCC3)c[nH]c12 [Compound 15, 17-Cyclopropylmethyl-3,14β-dihydroxy-4,5α-epoxy-6β-(3-cyclo-pentyl-indole-7-carboxamido)morphinan]
EC50 (MOR [4]): 2.28 ± 0.59 nM
Ki (DOR [3]): 9.88 ± 1.13 nM
